Calls of active or inactive are those of the source. The rule behind the calls is not given here.
Assays:
[1] = biological target: T1, Signal transducer and activator of transcription 5A (Homo sapiens, UniProt P42229); experiment: Binding affinity to human recombinant STAT5A assessed as dissociation constant incubated for 15 mins by biolayer interferometry
T1 sequence (P42229 whole entry): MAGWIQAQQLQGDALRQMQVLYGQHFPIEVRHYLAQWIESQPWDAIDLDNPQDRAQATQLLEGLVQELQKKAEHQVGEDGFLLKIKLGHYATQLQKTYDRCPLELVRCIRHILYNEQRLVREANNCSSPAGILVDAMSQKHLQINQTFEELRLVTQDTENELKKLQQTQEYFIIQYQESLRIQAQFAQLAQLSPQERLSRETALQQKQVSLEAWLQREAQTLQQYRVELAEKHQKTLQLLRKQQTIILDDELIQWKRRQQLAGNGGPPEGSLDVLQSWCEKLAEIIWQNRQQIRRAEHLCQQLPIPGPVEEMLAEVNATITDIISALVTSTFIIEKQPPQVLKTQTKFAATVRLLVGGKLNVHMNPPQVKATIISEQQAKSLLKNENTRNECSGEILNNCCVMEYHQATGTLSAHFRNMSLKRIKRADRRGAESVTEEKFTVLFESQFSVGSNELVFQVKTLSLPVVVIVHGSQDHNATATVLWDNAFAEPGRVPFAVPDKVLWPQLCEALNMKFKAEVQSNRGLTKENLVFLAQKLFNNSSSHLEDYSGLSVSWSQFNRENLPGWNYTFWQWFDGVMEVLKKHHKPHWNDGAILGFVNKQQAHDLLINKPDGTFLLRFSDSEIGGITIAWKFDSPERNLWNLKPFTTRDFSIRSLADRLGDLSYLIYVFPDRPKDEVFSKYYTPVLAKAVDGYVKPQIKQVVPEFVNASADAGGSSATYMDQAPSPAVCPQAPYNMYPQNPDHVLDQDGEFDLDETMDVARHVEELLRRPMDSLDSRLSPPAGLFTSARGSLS
In short: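 Biolayer interferometry with recombinant human STAT1, STAT2, STAT3, STAT4, STAT5A, STAT5B or STAT6 proteins containing their SH2 domain. Compound run in 2× serial dilutions from 200 nM. Kd taken from steady-state fitting of equilibrium responses against concentration using a 1:1 binding model.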

Mus musculus [2] = experiment: In vivo induction of STAT1 degradation in SCID mouse xenografted with human MOLM16 cells assessed as reduction in STAT1 in tumor tissue at 50 mg/kg, iv measured after 24 hrs by immunoblotting analysis; type: functional, organism-based
In short: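 SCID mice bearing MOLM-16 tumors given a single iv dose of 50 mg/kg or dosing vehicle. Tumor lysates immunoblotted for STAT3, STAT1 and STAT6 at time points from 1 h to at least 24 h.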

Mus musculus [3] = experiment: In vivo induction of STAT3 degradation in SCID mouse xenografted with human MOLM16 cells assessed as reduction in phosphorylated STAT3 level in tumor tissue at 50 mg/kg, iv measured after 24 hrs by immunoblotting analysis; type: functional, organism-based
In short: (§1)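 SCID mice bearing MOLM-16 or SU-DHL-1 xenografts given a single iv dose of 50 mg/kg or dosing vehicle. Tumor lysates immunoblotted for p-STAT3 Y705 and total STAT3 at time points up to 48 h (MOLM-16) and 24 h (SU-DHL-1).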

Mus musculus [4] = experiment: In vivo induction of STAT3 degradation in SCID mouse xenografted with human SU-DHL-1 cells assessed as reduction in phosphorylated STAT3 level in tumor tissue at 50 mg/kg, iv measured after 24 hrs by immunoblotting analysis; type: functional, organism-based; in short: as §1
[5] = Antitumor activity against human MOLM16 cells xenografted in SCID mouse assessed as tumor regression at 50 mg/kg, iv administered weekly measured after 2 weeks; type: functional
In short: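 SCID mice bearing MOLM-16 xenografts given compound iv once weekly at 25 or 50 mg/kg. Tumor volume and body weight measured every 2 days. Growth inhibition expressed against vehicle-treated controls.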

[6] = Toxicity in SCID mouse xenografted with human MOLM16 cells assessed as body weight loss at 25 to 50 mg/kg, iv for 65 days; type: organism-based; conditions: in vivo, 1560 h, dose 25-50 mg/kg, time 65 day
In short: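 SCID mice bearing MOLM-16 xenografts dosed intravenously at 25 or 50 mg/kg on a weekly schedule; vehicle 10% PEG400/90% PBS; body weight and tumor volume measured every 2 days; signs of toxicity monitored during and after treatment.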

[7] = biological target: Protein cereblon/Signal transducer and activator of transcription 2 (Homo sapiens) (UniProt Q96SW2+P52630); experiment: Protac activity at CRBN/STAT2 in human SU-DHL-1 cells […] at 0.25 to 100 uM incubated for 4 hrs by Western blot analysis; type: cell-based; conditions: dose lower 0.25 µM
[8] = biological target: Protein cereblon/Signal transducer and activator of transcription 6 (Homo sapiens) (UniProt P42226+Q96SW2); experiment: Protac activity at CRBN/STAT6 in human SU-DHL-1 cells assessed as STAT6 degradation at 0.25 to 100 uM incubated for 4 hrs by Western blot analysis; type: cell-based; conditions: dose 0.25-100 µM
[9] = (§2) Drug uptake in SCID mouse xenografted with human MOLM16 cells assessed as (2-(((5S,8S,10aR)-8-(((S)-5-amino-1-(benzhydrylamino)-1,5-dioxopentan-2-yl)carbamoyl)-3-(8-(2-(2,6-dioxopiperidin-3-yl)-1-oxoisoindolin-4-yl)oct-7-yno yl)-6-oxodecahydropyrrolo[1,2-a][1,5]diazocin-5-yl)carbamoyl)-1H-indole-5-carbonyl)phosphonic acid level in plasma at 50 mg/kg, iv measured after 1 hrs by LC-MS/MS; type: ADME, organism-based; conditions: in vivo
In short: (§3)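 SCID mice bearing MOLM-16 xenografts given a single iv dose of 50 mg/kg. Concentrations of parent and hydrolysis product measured in plasma (ng/mL) and tumor tissue (ng/g) at 1, 6 and 24 h.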

[10] = as §2, with “tumor tissue” for “plasma”; type: ADME, organism-based; conditions: in vivo; in short: as §3
[11] = as §2, with “in tumor tissue” for “in plasma”, “after 6” for “after 1”; type: ADME, organism-based; conditions: in vivo; in short: as §3
[12] = as §2, with “in tumor tissue” for “in plasma”, “after 24” for “after 1”; type: ADME, organism-based; conditions: in vivo; in short: as §3
[13] = Drug metabolism buffer pH 8 assessed as conversion to 5-amino-4-(4-(8-((5S,8S,10aR)-8-((S)-5-amino-1-(benzhydrylamino)-1,5-dioxopentan-2-ylcarbamoyl)-6-oxo-5-(5-(phosphonocarbonyl)-1H-indole-2-carboxamido)octahydropyrrolo[1,2-a][1,5]diazocin-3(4H)-yl)-8-oxooct-1-ynyl)-1-oxoisoindolin-2-yl)-5-oxopentanoic acid measured upto 100 hrs by LC/MS/MS analysis; conditions: time hrs <=100
In short: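 Parent compound incubated in buffer at pH 4 or pH 8, at room temperature or 37 °C. Percentages of the parent, the hydrolysis product and the glutarimide ring-opened product followed over time, up to 96 h.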

Protein cereblon/Signal transducer and activator of transcription 6 (Homo sapiens), sequence (P42226 2-847 limits assumed): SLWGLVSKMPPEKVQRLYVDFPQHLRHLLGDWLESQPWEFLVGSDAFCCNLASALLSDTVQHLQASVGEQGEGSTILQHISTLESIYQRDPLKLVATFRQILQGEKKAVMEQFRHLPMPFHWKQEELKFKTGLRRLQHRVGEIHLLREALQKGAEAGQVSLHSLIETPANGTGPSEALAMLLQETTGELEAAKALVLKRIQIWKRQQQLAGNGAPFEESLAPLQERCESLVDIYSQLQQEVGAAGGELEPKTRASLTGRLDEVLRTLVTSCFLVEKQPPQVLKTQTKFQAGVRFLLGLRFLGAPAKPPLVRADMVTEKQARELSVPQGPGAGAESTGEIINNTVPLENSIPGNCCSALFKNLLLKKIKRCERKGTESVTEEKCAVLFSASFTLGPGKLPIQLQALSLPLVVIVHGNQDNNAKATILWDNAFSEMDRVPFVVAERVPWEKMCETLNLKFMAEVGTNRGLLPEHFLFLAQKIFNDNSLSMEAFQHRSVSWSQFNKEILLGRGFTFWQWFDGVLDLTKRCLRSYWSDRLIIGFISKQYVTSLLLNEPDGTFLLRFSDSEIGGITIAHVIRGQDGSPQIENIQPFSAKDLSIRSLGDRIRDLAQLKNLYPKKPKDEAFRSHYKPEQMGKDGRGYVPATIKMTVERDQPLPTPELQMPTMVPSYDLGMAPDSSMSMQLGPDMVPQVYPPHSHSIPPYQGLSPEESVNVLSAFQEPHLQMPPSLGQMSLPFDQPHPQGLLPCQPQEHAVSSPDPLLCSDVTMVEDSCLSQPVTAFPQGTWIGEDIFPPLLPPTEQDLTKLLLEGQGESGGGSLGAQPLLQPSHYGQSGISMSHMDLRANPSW
Protein cereblon/Signal transducer and activator of transcription 6 (Homo sapiens), sequence (Q96SW2 whole entry partner): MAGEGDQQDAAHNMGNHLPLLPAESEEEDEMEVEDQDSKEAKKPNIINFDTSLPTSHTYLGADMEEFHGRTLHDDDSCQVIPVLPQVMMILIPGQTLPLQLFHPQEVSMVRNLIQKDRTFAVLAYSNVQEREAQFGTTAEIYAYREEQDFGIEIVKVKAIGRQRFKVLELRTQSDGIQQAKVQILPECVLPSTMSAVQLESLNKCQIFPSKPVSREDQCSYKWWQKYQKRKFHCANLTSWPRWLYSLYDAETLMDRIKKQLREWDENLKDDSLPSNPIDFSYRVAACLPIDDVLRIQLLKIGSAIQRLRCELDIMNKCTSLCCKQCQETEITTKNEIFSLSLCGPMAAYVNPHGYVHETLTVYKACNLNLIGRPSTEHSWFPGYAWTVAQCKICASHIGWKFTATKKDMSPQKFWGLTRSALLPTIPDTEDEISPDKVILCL
Protein cereblon/Signal transducer and activator of transcription 2 (Homo sapiens), sequence (P52630 whole entry, looked up): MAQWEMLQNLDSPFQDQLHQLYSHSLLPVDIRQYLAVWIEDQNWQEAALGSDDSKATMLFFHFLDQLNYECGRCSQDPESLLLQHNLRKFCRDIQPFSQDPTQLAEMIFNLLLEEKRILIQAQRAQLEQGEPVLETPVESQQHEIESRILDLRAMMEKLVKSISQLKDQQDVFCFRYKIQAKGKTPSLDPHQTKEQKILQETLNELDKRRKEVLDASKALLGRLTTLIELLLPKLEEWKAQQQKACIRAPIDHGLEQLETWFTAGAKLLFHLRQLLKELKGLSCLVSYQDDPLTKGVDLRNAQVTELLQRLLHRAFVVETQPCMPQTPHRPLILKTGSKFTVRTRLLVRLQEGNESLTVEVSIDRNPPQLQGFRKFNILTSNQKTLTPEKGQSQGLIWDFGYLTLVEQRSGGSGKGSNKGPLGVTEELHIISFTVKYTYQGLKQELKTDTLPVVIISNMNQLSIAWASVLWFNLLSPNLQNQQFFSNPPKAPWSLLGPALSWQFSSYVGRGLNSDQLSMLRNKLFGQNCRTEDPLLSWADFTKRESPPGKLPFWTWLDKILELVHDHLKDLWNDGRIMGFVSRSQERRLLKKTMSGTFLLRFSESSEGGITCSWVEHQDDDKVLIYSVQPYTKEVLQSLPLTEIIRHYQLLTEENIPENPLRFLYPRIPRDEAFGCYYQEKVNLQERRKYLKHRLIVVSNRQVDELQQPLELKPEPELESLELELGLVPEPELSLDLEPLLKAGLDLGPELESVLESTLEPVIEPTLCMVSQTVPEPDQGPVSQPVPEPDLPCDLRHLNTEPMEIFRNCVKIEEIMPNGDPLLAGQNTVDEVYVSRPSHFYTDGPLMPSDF
Protein cereblon/Signal transducer and activator of transcription 2 (Homo sapiens), sequence (Q96SW2 whole entry, looked up): as the sequence (Q96SW2 whole entry partner) above

In the case of `NC(=O)CC[C@H](NC(=O)[C@@H]1CC[C@@H]2CCN(C(=O)CCCCCC#Cc3cccc4c3CN(C3CCC(=O)NC3=O)C4=O)C[C@H](NC(=O)c3cc4cc(C(=O)P(=O)(O)O)ccc4[nH]3)C(=O)N21)C(=O)NC(c1ccccc1)c1ccccc1` (stereo partly drawn), the Kd [1] is reported as > 10 nM, the Activity (Mus musculus [2]) is reported as “inactive” and the Activity (Mus musculus [3]) is reported as “Active”. The Activity (Mus musculus [4]) was “Active”, the Activity [5] was 100% and the Activity [6] was “Non-Toxic”.
For `NC(=O)CC[C@H](NC(=O)[C@@H]1CC[C@@H]2CCN(C(=O)CCCCCC#Cc3cccc4c3CN(C3CCC(=O)NC3=O)C4=O)C[C@H](NC(=O)c3cc4cc(C(F)(F)P(=O)(O)O)ccc4[nH]3)C(=O)N21)C(=O)NC(c1ccccc1)c1ccccc1` (stereo partly drawn), the Activity [7] was “inactive”, the Activity [8] was “inactive” and the Drug uptake [9] was 48476 ng/mL. For the same compound, the Drug uptake [10] was 6350 ng/g, the Drug uptake [11] was 1750 ng/g and the Drug uptake [12] was 396 ng/g. For the same compound, the Drug metabolism [13] was “Metabolite detected”.
